The source made the active and inactive calls. No cut-off for these calls is given here.
Columns and labels:
HL-60 = test: Cytotoxicity against human HL60 cells after 72 hrs by trypan blue assay; format: functional, cell-based; conditions: HL-60, 72 h
Procedure, shortened: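 HL-60 cells kept in RPMI 1640 with 15% heat-inactivated FCS plus antibiotics, 37 °C, 5% CO2. 4×10^4 cells/well seeded, 24 h, then a range of concentrations added to complete medium for 72 h. Cell number counted by trypan blue; IC50 is the concentration giving 50% fewer cells than control cultures.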

HeLa = test: Cytotoxicity against human HeLa cells after 72 hrs by trypan blue assay; format: functional, cell-based
Procedure, shortened: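 HeLa cells kept in Ham's F-12 with 10% heat-inactivated FCS plus antibiotics, 37 °C, 5% CO2. 4×10^4 cells/well seeded, 24 h, medium renewed, then a range of concentrations added for 72 h. Viability by trypan blue; IC50 is the concentration giving 50% fewer cells than control.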

Salmonidae = test: Binding affinity to Salmon testes DNA assessed as drug-DNA complex formation by linear flow dichroism method
Procedure, shortened: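 Salmon testes DNA at 1.6×10^-3 M in ETN buffer (10 mM Tris, 10 mM NaCl, 1 mM EDTA, pH 7). DNA concentration set from extinction coefficient 6600 M(p)-1 cm-1 at 260 nm. Linear dichroism spectra recorded at 25 °C at [drug]/[DNA] = 0.00 and 0.08.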

| Activity (Salmonidae) | Compound | IC50 (HL-60) | IC50 (HeLa) |
| --- | --- | --- | --- |
| – | COc1ccc2c(c1)SCc1cn[nH]c1-2 | > 20 µM | > 20 µM |
| – | Clc1ccc(-n2ncc3c2-c2ccc(Cl)cc2SC3)cc1 | > 20 µM | > 20 µM |
| – | COc1ccc(-n2ncc3c2-c2ccc(Cl)cc2SC3)cc1 | > 20 µM | > 20 µM |
| – | Clc1ccc2c(c1)SCc1cnn(-c3ccccc3)c1-2 | > 20 µM | > 20 µM |
| – | Clc1ccc2c(c1)SCc1cn[nH]c1-2 | > 20 µM | > 20 µM |
| inactive | COc1ccc(-n2ncc3c2-c2ccc(OC)cc2SC3)cc1 | 6.6 µM | 17.8 µM |

Reference: ChEMBL document CHEMBL1139283, “Synthesis and biological activity of 1,4-dihydrobenzothiopyrano[4,3-c]pyrazole derivatives, novel pro-apoptotic mitochondrial targeted agents” (Bioorg Med Chem, 2009)
